The array DNA melting data of Ke et al. (doi:10.1101/2024.01.08.574731)

Experiments:
[1] = folding enthalpy; higher = less favourable; fluorescence melt of hairpins on a sequencing array, two-state fit; conditions: sodium 0.088 M
In short: (§1)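 With Cy3 and quencher oligos annealed, library hairpins on a sequenced MiSeq flow cell were imaged for Cy3 fluorescence in 50 mM Na-HEPES pH 8.0, 25 mM NaCl, in 2.5 °C steps up to 60 °C. Melting temperature and folding enthalpy were derived from bootstrapped two-state fits of signals normalised to pre-quench Cy3 and to control constructs. Four replicates were combined by inverse variance, with fitted temperatures raised by 9.35 °C to match UV melts.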

[2] = melting temperature; fluorescence melt of hairpins on a sequencing array, two-state fit, raised by 9.35 °C to match UV melts; conditions: sodium 0.088 M
In short: as §1

| Sequence | folding enthalpy [1] | Tm [2] |
| --- | --- | --- |
| CGATGGCGGAAACGCTCG (((..(((....)))))) | -15.8 kcal/mol | 38.5 °C |
| CGATTCGGAAACGATCG (((.(((....)))))) | -32.8 kcal/mol | 44 °C |
| CGCAACGGAAACGTGGCG (((.(((....))).))) | -46.5 kcal/mol | 57.7 °C |
| CGCAAGAAATTGCG (((((....))))) | -29.6 kcal/mol | 53.3 °C |
| CGCACCGGAAACGGCGCG (((.(((....))).))) | -52.1 kcal/mol | 60.9 °C |
| CGCACGGAAACGTCCGCG ((((((....)))..))) | -19.1 kcal/mol | 41.2 °C |
| CGCACGGAAACGTCGGCG ((((((....)))..))) | -24 kcal/mol | 46.6 °C |
| CGCACTCGGAAACGAGCG (((..(((....)))))) | -14.1 kcal/mol | 39.9 °C |
| CGCAGCGGAAACGCCGCG (((.(((....))).))) | -34 kcal/mol | 58 °C |
| CGCAGGAAACTGCG (((((....))))) | -25.9 kcal/mol | 60.3 °C |
| CGCAGTCGGAAACGAGCG (((..(((....)))))) | -10.9 kcal/mol | 36 °C |
| CGCATACGGAAACGTGCG (((..(((....)))))) | -30.2 kcal/mol | 48.9 °C |
| CGCCATCGGAAACGAGCG (((..(((....)))))) | -18.1 kcal/mol | 37 °C |
| CGCCCGGAAACGGAGCG ((((((....))).))) | -31.8 kcal/mol | 58.3 °C |
| CGCCCGGAAACGGCCGCG ((((((....)))..))) | -19.6 kcal/mol | 43.8 °C |
| CGCCCGGAAACGGGAGCG ((((((....)))..))) | -15.3 kcal/mol | 55.3 °C |
| CGCCGCGGAAACGCAGCG (((.(((....))).))) | -37.5 kcal/mol | 59 °C |
| CGCCTACGGAAACGTGCG (((..(((....)))))) | -23.2 kcal/mol | 39.4 °C |
| CGCCTCCGGAAACGGGCG (((..(((....)))))) | -25.6 kcal/mol | 48.1 °C |
| CGCGACGGAAACGTAGCG (((.(((....))).))) | -38.6 kcal/mol | 58.6 °C |
| CGCGACGGAAACGTGGCG (((.(((....))).))) | -49 kcal/mol | 56.9 °C |
| CGCGACGGAAACGTTGCG (((.(((....))).))) | -54.2 kcal/mol | 61 °C |
| CGCGCCGGAAACGGGCG (((.(((....)))))) | -26.4 kcal/mol | 60.4 °C |

| Sequence | folding enthalpy [1] | Tm [2] |
| --- | --- | --- |
| CGCGCGGAAACGCTTGCG ((((((....)))..))) | -21.5 kcal/mol | 49.4 °C |
| CGCGGAAAAACAACAACAACCGCG ((....................)) | -29.6 kcal/mol | 37.3 °C |
| CGCGGAAAAATCCGCG ((((((....)))))) | -38.1 kcal/mol | 58.9 °C |
| CGCGGAAAACTCCGCG ((((((....)))))) | -38.9 kcal/mol | 62 °C |
| CGCGGAAAGCTCCGCG ((((((....)))))) | -28.3 kcal/mol | 68.7 °C |
| CGCGGAACACTCCGCG ((((((....)))))) | -34.8 kcal/mol | 63.3 °C |
| CGCGGAACTATCCGCG ((((((....)))))) | -31.2 kcal/mol | 68.7 °C |
| CGCGGAAGAATCCGCG ((((((....)))))) | -32.1 kcal/mol | 69 °C |
| CGCGGAAGATTCCGCG ((((((....)))))) | -38.7 kcal/mol | 68.9 °C |
| CGCGGAAGCATCCGCG ((((((....)))))) | -27.5 kcal/mol | 60.3 °C |
| CGCGGAAGGCTCCGCG ((((((....)))))) | -30.1 kcal/mol | 68.7 °C |
| CGCGGAAGGGTCCGCG ((((((....)))))) | -29.1 kcal/mol | 69.3 °C |
| CGCGGAAGTATCCGCG ((((((....)))))) | -37.9 kcal/mol | 69 °C |
| CGCGGAATAATCCGCG ((((((....)))))) | -34.7 kcal/mol | 67.7 °C |
| CGCGGACAACTCCGCG ((((((....)))))) | -31.9 kcal/mol | 64.9 °C |
| CGCGGACCGCTCCGCG ((((((....)))))) | -34.1 kcal/mol | 63.1 °C |
| CGCGGACTACTCCGCG ((((((....)))))) | -30.9 kcal/mol | 69 °C |
| CGCGGAGAGTCCGCG ((((((...)))))) | -27 kcal/mol | 69 °C |
| CGCGGAGCGGTCCGCG ((((((....)))))) | -15.8 kcal/mol | 50.5 °C |
| CGCGGGAAAGCCCGCG ((((((....)))))) | -37.1 kcal/mol | 68.1 °C |
| CGCGTCGGAAACGAGGCG (((.(((....))).))) | -46.5 kcal/mol | 60.9 °C |
| CGCTAACGGAAACGTGCG (((..(((....)))))) | -28.9 kcal/mol | 48 °C |
| CGCTACCGGAAACGGGCG (((..(((....)))))) | -22.5 kcal/mol | 49.4 °C |

| Sequence | folding enthalpy [1] | Tm [2] |
| --- | --- | --- |
| CGCTCACGGAAACGTGCG (((..(((....)))))) | -15.6 kcal/mol | 39.6 °C |
| CGCTCCGGAAACGGTGCG (((.(((....))).))) | -31.3 kcal/mol | 60.2 °C |
| CGCTCGGAAACGAACGCG ((((((....)))..))) | -19.4 kcal/mol | 44.8 °C |
| CGCTCGGAAACGATAGCG ((((((....)))..))) | -30.9 kcal/mol | 46.9 °C |
| CGCTCGGAAACGATGCG ((((((....))).))) | -35.4 kcal/mol | 51.8 °C |
| CGCTCGGAAACGATGGCG ((((((....)))..))) | -31.2 kcal/mol | 45.7 °C |
| CGCTGGCGGAAACGCGCG (((..(((....)))))) | -19.5 kcal/mol | 52.5 °C |
| CGCTGTCGGAAACGAGCG (((..(((....)))))) | -25 kcal/mol | 45.2 °C |
| CGCTTACGGAAACGTGCG (((..(((....)))))) | -24.4 kcal/mol | 42.7 °C |
| CGGAACGGAAACGTACCG (((.(((....))).))) | -43.6 kcal/mol | 49.7 °C |
| CGGACCGGAAACGGACCG (((.(((....))).))) | -41.5 kcal/mol | 58.6 °C |
| CGGACGGAAACGTAACCG ((((((....)))..))) | -28.7 kcal/mol | 36.1 °C |
| CGGACGGAAACGTACCG ((((((....))).))) | -24.2 kcal/mol | 47.5 °C |
| CGGACGGAAACGTCCCCG ((((((....)))..))) | -7.24 kcal/mol | 34.7 °C |
| CGGACGGAAACGTGCCCG ((((((....)))..))) | -14.8 kcal/mol | 35.9 °C |
| CGGACGGAAACGTTACCG ((((((....)))..))) | -20.6 kcal/mol | 36.3 °C |
| CGGAGCGGAAACGCCCCG (((.(((....))).))) | -30.8 kcal/mol | 55.8 °C |
| CGGATCCGGAAACGGCCG (((..(((....)))))) | -20.6 kcal/mol | 38.3 °C |
| CGGATCGGAAACGAGCCG (((.(((....))).))) | -47.4 kcal/mol | 65.4 °C |
| CGGATGCGGAAACGCCCG (((..(((....)))))) | -23.4 kcal/mol | 46.9 °C |
| CGGCCGCGGAAACGCCCG (((..(((....)))))) | -20.9 kcal/mol | 42.2 °C |
| CGGCCGGAAACGGAGCCG ((((((....)))..))) | -34.7 kcal/mol | 54.6 °C |
| CGGCCGGAAACGGCCCG ((((((....))).))) | -7.26 kcal/mol | 58.5 °C |

| Sequence | folding enthalpy [1] | Tm [2] |
| --- | --- | --- |
| CGGCCGGAAACGGGCCG ((((((....))).))) | -20 kcal/mol | 66.9 °C |
| CGGGACGGAAACGTACCG (((.(((....))).))) | -42.1 kcal/mol | 62.4 °C |
| CGGGAGCGGAAACGCCCG (((..(((....)))))) | -21.4 kcal/mol | 53.6 °C |
| CGGGCGGAAACGCAGCCG ((((((....)))..))) | -19.5 kcal/mol | 50.2 °C |
| CGGGCGGAAACGCCGCCG ((((((....)))..))) | -10.2 kcal/mol | 47.8 °C |
| CGGGCGGAAACGCTGCCG ((((((....)))..))) | -16.8 kcal/mol | 45.8 °C |
| CGGGCGGAAACGCTTCCG ((((((....)))..))) | -17.9 kcal/mol | 41 °C |
| CGGGGGAAACCCCG (((((....))))) | -21.8 kcal/mol | 68.5 °C |
| CGGGTCGGAAACGACCG (((.(((....)))))) | -11.4 kcal/mol | 61.7 °C |
| CGGTATCGGAAACGACCG (((..(((....)))))) | -27.8 kcal/mol | 36.3 °C |
| CGGTCCGGAAACGGCCG (((.(((....)))))) | -26.7 kcal/mol | 57.6 °C |
| CGGTCGGAAACGAAACCG ((((((....)))..))) | -28.4 kcal/mol | 43.3 °C |
| CGGTCGGAAACGAGGCCG ((((((....)))..))) | -23.7 kcal/mol | 41.5 °C |
| CGGTCGGAAACGATCCCG ((((((....)))..))) | -17.9 kcal/mol | 34.9 °C |
| CGGTCGGAAACGATCCG ((((((....))).))) | -43.2 kcal/mol | 50.5 °C |
| CGGTGCGGAAACGCCCCG (((.(((....))).))) | -28.6 kcal/mol | 53.9 °C |
| CGTAACCGGAAACGGACG (((..(((....)))))) | -15.2 kcal/mol | 34 °C |
| CGTAACGGAAACGTAACG (((.(((....))).))) | -29.6 kcal/mol | 44.8 °C |
| CGTAACGGAAACGTCACG (((.(((....))).))) | -31.7 kcal/mol | 41.9 °C |
| CGTAAGAAATTACG (((((....))))) | -15.7 kcal/mol | 38.4 °C |
| CGTACGGAAACGTAAACG ((((((....)))..))) | -17.3 kcal/mol | 37.2 °C |
| CGTACGGAAACGTATACG ((((((....)))..))) | -17.6 kcal/mol | 35.5 °C |
| CGTACGGAAACGTCCACG ((((((....)))..))) | -12.1 kcal/mol | 30.2 °C |
